Data as given in ChEMBL document CHEMBL1148383, “Semisynthetic macrolide antibacterials derived from tylosin. Synthesis and structure-activity relationships of novel desmycosin analogues” (J Med Chem, 2004).
Values after ≈ are worked out from the molar mass of the structure shown.

How the values were obtained:
Format in all cases: functional
Escherichia coli = assay: Antibacterial activity against Escherichia coli ATCC […]
Method in brief: (§1)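 MICs were determined by broth microdilution following NCCLS guidelines. The test panel includes erythromycin-susceptible strains and erythromycin-resistant strains with constitutive or inducible MLSB phenotypes or with efflux resistance.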

Enterococcus faecalis = assay: Antibacterial activity against Enterococcus faecalis ATCC 29212; method in brief: as §1
Haemophilus influenzae = assay: Antibacterial activity against Haemophilus influenzae ATCC 49247; method in brief: as §1
Streptococcus pneumoniae = assay: Antibacterial activity against Streptococcus pneumoniae PSCB-0541; method in brief: as §1
Staphylococcus aureus [1] = assay: Antibacterial activity against Staphylococcus aureus ATCC 13709; method in brief: as §1
Staphylococcus aureus [2] = assay: Antibacterial activity against Staphylococcus aureus PSCB-0330; method in brief: as §1
Streptococcus pyogenes [3] = assay: Antibacterial activity against Streptococcus pyogenes PSCB-0543; method in brief: as §1
Streptococcus pyogenes [4] = assay: Antibacterial activity against Streptococcus pyogenes PSCB-0545; method in brief: as §1
Staphylococcus aureus [5] = assay: Antibacterial activity against Staphylococcus aureus PSCB-0331; method in brief: as §1
Staphylococcus aureus [6] = assay: Antibacterial activity against Staphylococcus aureus PSCB-0538; method in brief: as §1

| MIC (Escherichia coli) [µg/mL] | MIC (Enterococcus faecalis) [µg/mL] | MIC (Haemophilus influenzae) [µg/mL] | MIC (Streptococcus pneumoniae) [µg/mL] | MIC (Staphylococcus aureus [1]) [µg/mL] | MIC (Staphylococcus aureus [2]) [µg/mL] | MIC (Streptococcus pyogenes [3]) [µg/mL] | MIC (Streptococcus pyogenes [4]) [µg/mL] | MIC (Staphylococcus aureus [5]) [µg/mL] | MIC (Staphylococcus aureus [6]) [µg/mL] | Compound |
| --- | --- | --- | --- | --- | --- | --- | --- | --- | --- | --- |
| > 128 | 1 (≈ 1.19 µM) | 4 (≈ 4.75 µM) | 2 (≈ 2.38 µM) | 0.5 (≈ 0.594 µM) | > 128 | 0.5 (≈ 0.594 µM) | 1 (≈ 1.19 µM) | 0.25 (≈ 0.297 µM) | 0.25 (≈ 0.297 µM) | CCOC(=O)/C=C/C[C@H]1C[C@@H](C)C(=O)/C=C/C(C)=C/[C@H](COC2OC(C)C(O)C(OC)C2OC)[C@@H](CC)OC(=O)C[C@@H](O)[C@H](C)[C@H]1OC1OC(C)C(O)C(N(C)C)C1O (some centres undefined) |
| > 128 | 4 (≈ 5.2 µM) | 128 (≈ 166 µM) | 8 (≈ 10.4 µM) | 8 (≈ 10.4 µM) | > 128 | 64 (≈ 83.1 µM) | 16 (≈ 20.8 µM) | 32 (≈ 41.6 µM) | 4 (≈ 5.2 µM) | CC[C@H]1OC(=O)CC(=O)[C@H](C)[C@@H](O[C@@H]2O[C@@H](C)[C@@H](O)[C@@H](N(C)C)[C@H]2O)[C@H]2C[C@@H](O)[C@](C)(C2)C(=O)/C=C/C(C)=C/[C@@H]1CO[C@@H]1O[C@@H](C)[C@@H](O)[C@@H](OC)[C@@H]1OC |
| > 128 | 8 (≈ 10.4 µM) | 128 (≈ 166 µM) | 4 (≈ 5.2 µM) | 8 (≈ 10.4 µM) | > 128 | 64 (≈ 83.1 µM) | 16 (≈ 20.8 µM) | 32 (≈ 41.6 µM) | 8 (≈ 10.4 µM) | CC[C@H]1OC(=O)CC(=O)[C@H](C)[C@@H](O[C@@H]2O[C@@H](C)[C@@H](O)[C@@H](N(C)C)[C@H]2O)[C@H]2C[C@H](O)[C@@](C)(C2)C(=O)/C=C/C(C)=C/[C@@H]1CO[C@@H]1O[C@@H](C)[C@@H](O)[C@@H](OC)[C@@H]1OC |
| > 128 | 4 (≈ 4.84 µM) | 128 (≈ 155 µM) | 32 (≈ 38.7 µM) | 2 (≈ 2.42 µM) | > 128 | 4 (≈ 4.84 µM) | 4 (≈ 4.84 µM) | 2 (≈ 2.42 µM) | 2 (≈ 2.42 µM) | CC[C@H]1O/C(O)=C/C(=O)[C@H](C)[C@@H](OC2OC(C)C(O)C(N(C)C)C2O)[C@@H](C/C=C/C(=O)OC)C[C@@H](C)C(=O)/C=C/C(C)=C/[C@@H]1COC1OC(C)C(O)C(OC)C1OC (some centres undefined) |
| > 128 | 8 (≈ 10.6 µM) | 4 (≈ 5.31 µM) | 2 (≈ 2.65 µM) | 0.5 (≈ 0.663 µM) | > 128 | 2 (≈ 2.65 µM) | 1 (≈ 1.33 µM) | 1 (≈ 1.33 µM) | 4 (≈ 5.31 µM) | CC[C@H]1OC(=O)/C=C\[C@H](C)[C@@H](OC2OC(C)C(O)C(N(C)C)C2O)[C@@H](CC=O)C[C@@H](C)C(=O)/C=C/C(C)=C/[C@@H]1COC1OC(C)C(O)C(OC)C1OC (some centres undefined) |
| > 128 | – | – | – | – | > 128 | – | – | – | – | CC[C@H]1OC(=O)C[C@H](O)[C@H](C)[C@@H](OC2OC(C)C(O)C(N(C)C)C2O)[C@@H](C/C=C/C(=O)OC)C[C@@H](C)C(=O)/C=C/C(C)=C/[C@@H]1COC1OC(C)C(O)C(OC)C1OC (some centres undefined) |
| > 128 | – | – | – | – | > 128 | – | – | – | – | CC[C@H]1OC(=O)C[C@@H](O)[C@H](C)[C@@H](OC2OC(C)C(O)C(=O)C2O)[C@@H](CC=O)C[C@@H](C)C(=O)/C=C/C(C)=C/[C@@H]1COC1OC(C)C(O)C(OC)C1OC (some centres undefined) |
| > 128 | > 128 | 128 (≈ 157 µM) | > 128 | > 128 | > 128 | > 128 | 128 (≈ 157 µM) | > 128 | > 128 | CC[C@H]1OC(=O)C[C@@H](O)[C@H](C)[C@@H](OC2OC(C)C(O)C(N(C)C)C2O)[C@@H](C/C=C/C(=O)O)C[C@@H](C)C(=O)/C=C/C(C)=C/[C@@H]1COC1OC(C)C(O)C(OC)C1OC (some centres undefined) |
| > 128 | 8 (≈ 10.4 µM) | > 128 | 8 (≈ 10.4 µM) | 8 (≈ 10.4 µM) | > 128 | 32 (≈ 41.6 µM) | 4 (≈ 5.2 µM) | 32 (≈ 41.6 µM) | 16 (≈ 20.8 µM) | CC[C@H]1O/C(O)=C/C(=O)[C@H](C)[C@@H](OC2OC(C)C(O)C(N(C)C)C2O)[C@@H](CC=O)C[C@@H](C)C(=O)/C=C/C(C)=C/[C@@H]1COC1OC(C)C(O)C(OC)C1OC (some centres undefined) |
| > 128 | 2 (≈ 1.99 µM) | 8 (≈ 7.96 µM) | 4 (≈ 3.98 µM) | < 0.25 | > 128 | 2 (≈ 1.99 µM) | 0.5 (≈ 0.497 µM) | 0.5 (≈ 0.497 µM) | 0.25 (≈ 0.249 µM) | CCOC(=O)/C=C/C[C@H]1C[C@@H](C)C(=O)/C=C/C(C)=C/[C@H](COC2OC(C)C(O)C(OC)C2OC)[C@@H](CC)OC(=O)C[C@@H](OC(=O)Cc2ccc([N+](=O)[O-])cc2)[C@H](C)[C@H]1OC1OC(C)C(O)C(N(C)C)C1O (some centres undefined) |
| 64 (≈ 69.6 µM) | 16 (≈ 17.4 µM) | 64 (≈ 69.6 µM) | 8 (≈ 8.69 µM) | 2 (≈ 2.17 µM) | 64 (≈ 69.6 µM) | 64 (≈ 69.6 µM) | 1 (≈ 1.09 µM) | 2 (≈ 2.17 µM) | 4 (≈ 4.35 µM) | CC[C@H]1OC(=O)C[C@@H](O)[C@H](C)[C@@H](OC2OC(C)C(OC3CC(C)(O)C(O)C(C)O3)C(N(C)C)C2O)[C@@H](CC=O)C[C@@H](C)C(=O)CCC(C)C[C@@H]1COC1OC(C)C(O)C(OC)C1OC (some centres undefined) |

The next lines start with the compound.

| Compound | MIC (Escherichia coli) [µg/mL] | MIC (Enterococcus faecalis) [µg/mL] | MIC (Haemophilus influenzae) [µg/mL] | MIC (Streptococcus pneumoniae) [µg/mL] | MIC (Staphylococcus aureus [1]) [µg/mL] | MIC (Staphylococcus aureus [2]) [µg/mL] | MIC (Streptococcus pyogenes [3]) [µg/mL] | MIC (Streptococcus pyogenes [4]) [µg/mL] | MIC (Staphylococcus aureus [5]) [µg/mL] | MIC (Staphylococcus aureus [6]) [µg/mL] |
| --- | --- | --- | --- | --- | --- | --- | --- | --- | --- | --- |
| CC[C@H]1OC(=O)C[C@@H](O)[C@H](C)[C@@H](OC2OC(C)C(O)C(N(C)C)C2O)[C@@H](C/C=C/C(=O)OC)C[C@@H](C)C(=O)/C=C/C(C)=C/[C@@H]1COC1OC(C)C(O)C(OC)C1OC (some centres undefined) | > 128 | 0.5 (≈ 0.604 µM) | 16 (≈ 19.3 µM) | 2 (≈ 2.42 µM) | 0.5 (≈ 0.604 µM) | > 128 | 0.5 (≈ 0.604 µM) | 0.5 (≈ 0.604 µM) | 0.5 (≈ 0.604 µM) | 0.5 (≈ 0.604 µM) |
| CC[C@H]1OC(=O)C[C@@H](OC(C)=O)[C@H](C)[C@@H](OC2OC(C)C(O)C(N(C)C)C2O)[C@@H](CC=O)C[C@@H](C)C(=O)/C=C/C(C)=C/[C@@H]1COC1OC(C)C(O)C(OC)C1OC (some centres undefined) | > 128 | 8 (≈ 9.83 µM) | 32 (≈ 39.3 µM) | 2 (≈ 2.46 µM) | 1 (≈ 1.23 µM) | > 128 | 2 (≈ 2.46 µM) | 2 (≈ 2.46 µM) | 2 (≈ 2.46 µM) | 8 (≈ 9.83 µM) |
| CC[C@H]1OC(=O)CC2(O)C(C=O)[C@@H](C[C@@H](C)C(=O)/C=C/C(C)=C/[C@@H]1CO[C@@H]1O[C@@H](C)[C@@H](O)[C@@H](OC)[C@@H]1OC)[C@H](O[C@@H]1O[C@@H](C)[C@@H](O)[C@@H](N(C)C)[C@H]1O)[C@H]2C (some centres undefined) | > 128 | 16 (≈ 20.8 µM) | 64 (≈ 83.1 µM) | 32 (≈ 41.6 µM) | 32 (≈ 41.6 µM) | > 128 | 64 (≈ 83.1 µM) | 32 (≈ 41.6 µM) | 64 (≈ 83.1 µM) | 32 (≈ 41.6 µM) |
| CCOC(=O)/C=C/C[C@H]1C[C@@H](C)C(=O)/C=C/C(C)=C/[C@H](COC2OC(C)C(O)C(OC)C2OC)[C@@H](CC)OC(=O)C[C@@H](NN(C(=O)OCC)C(=O)OCC)[C@H](C)[C@H]1OC1OC(C)C(O)C(N(C)C)C1O (some centres undefined) | 128 (≈ 128 µM) | 64 (≈ 64 µM) | 128 (≈ 128 µM) | 32 (≈ 32 µM) | 4 (≈ 4 µM) | 128 (≈ 128 µM) | 32 (≈ 32 µM) | 16 (≈ 16 µM) | 32 (≈ 32 µM) | 64 (≈ 64 µM) |
| CC[C@H]1OC(=O)C[C@@H](O)[C@H](C)[C@@H](O[C@@H]2O[C@H](C)[C@@H](O)[C@@H](N(C)C)[C@H]2O)[C@@H](CC=O)C[C@@H](C)C(=O)/C=C/C(C)=C/[C@@H]1CO[C@@H]1O[C@H](C)[C@@H](O)[C@@H](OC)[C@H]1OC | 128 (≈ 166 µM) | 1 (≈ 1.3 µM) | 4 (≈ 5.18 µM) | 1 (≈ 1.3 µM) | 1 (≈ 1.3 µM) | > 128 | 1 (≈ 1.3 µM) | 0.5 (≈ 0.648 µM) | 1 (≈ 1.3 µM) | 1 (≈ 1.3 µM) |
| CC[C@H]1OC(=O)C[C@@H](O)[C@H](C)[C@@H](OC2OC(C)C(O)C(N(C)C)C2O)[C@@H](CC=O)C[C@@H](C)C(=O)CCC(C)C[C@@H]1COC1OC(C)C(O)C(OC)C1OC (some centres undefined) | 128 (≈ 165 µM) | 32 (≈ 41.2 µM) | 64 (≈ 82.5 µM) | 2 (≈ 2.58 µM) | 1 (≈ 1.29 µM) | 128 (≈ 165 µM) | 1 (≈ 1.29 µM) | 1 (≈ 1.29 µM) | 2 (≈ 2.58 µM) | 2 (≈ 2.58 µM) |
| CC[C@H]1O/C(O)=C/C(=O)[C@H](C)[C@@H](OC2OC(C)C(O)C(N(C)C)C2O)[C@@H](CC=O)C[C@@H](C)C(=O)CCC(C)C[C@@H]1COC1OC(C)C(O)C(OC)C1OC (some centres undefined) | > 128 | > 128 | > 128 | 64 (≈ 82.7 µM) | 8 (≈ 10.3 µM) | > 128 | 8 (≈ 10.3 µM) | 1 (≈ 1.29 µM) | 8 (≈ 10.3 µM) | 16 (≈ 20.7 µM) |
| CC[C@H]1OC(=O)C[C@@H](O)[C@H](C)[C@@H](O[C@@H]2O[C@H](C)[C@@H](O[C@H]3C[C@@](C)(O)[C@@H](O)[C@H](C)O3)[C@H](N(C)C)[C@H]2O)[C@@H](CC=O)C[C@@H](C)C(=O)/C=C/C(C)=C/[C@@H]1CO[C@@H]1O[C@H](C)[C@@H](O)[C@@H](OC)[C@H]1OC [TYLOSIN] | 64 (≈ 69.9 µM) | 1 (≈ 1.09 µM) | 8 (≈ 8.73 µM) | 0.5 (≈ 0.546 µM) | 1 (≈ 1.09 µM) | > 128 | 1 (≈ 1.09 µM) | 0.5 (≈ 0.546 µM) | 1 (≈ 1.09 µM) | 0.5 (≈ 0.546 µM) |
